Assay outcomes: PubChem, several laboratories
Shown are actives, neighbours in structure and some others; about 1.8% of the full set was active somewhere.
LEDGF integ inh: blocks HIV-1 LEDGF/p75-dependent DNA integration; TR-FRET IN-LEDGF/p75 DNA integration, Eu/Cy5; inhibition, % at 3.7 µM; 370,000 compounds, 0.64% hits; AID 743269;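 active = inhibition above the screen-wide mean plus 3 SD, cut at about 13% in these data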;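 also: signal is the Cy5 over europium emission ratio at 671 and 618 nm; 0% = plate median of compound wells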
UHRF1 binding: human UHRF1 methylated DNA binding inhibitors. Q96T88. UHRF1 binding to methylated oligo, TR-FRET. inhibition, % at 4.4 µM. 370,000 compounds, 0.75% hits. AID 687016; in the data active = inhibition above about 21%;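 also: UHRF1 SRA domain binding a hemimethylated CpG hairpin DNA probe; 0% = median of test compound wells and 100% = reference inhibitor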
MBD2 DNA inh: inhibitors of human MBD2 binding to methylated oligonucleotide. 370,000 compounds, 0.31% hits. AID 686964. TR-FRET. Q9UBB5. inhibition, % at 4.4 µM; in the data active = inhibition above about 13%
NSD2 HMT inh: NSD2 (human) methyltransferase inhibition; O96028; NSD2 peptide methylation, AlphaScreen, 120 min; inhibition, % at 12.5 µM; 310,000 compounds, 0.54% hits; AID 743445; in the data active = inhibition above about 50%
Casp6 inh: caspase-6 (human) enzyme inhibition; P55212; purified caspase-6, Z-VEID-R110 cleavage fluorescence; inhibition, % at 12.5 µM; 350,000 compounds, 0.53% hits; AID 686996;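 active = mean inhibition across replicates at least about 35%, with every replicate also reaching that limit, limit read from the data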;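 also: 0% = median of neutral control wells and 100% = no fluorescence left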
Target sequence (P55212 24-179 limits assumed): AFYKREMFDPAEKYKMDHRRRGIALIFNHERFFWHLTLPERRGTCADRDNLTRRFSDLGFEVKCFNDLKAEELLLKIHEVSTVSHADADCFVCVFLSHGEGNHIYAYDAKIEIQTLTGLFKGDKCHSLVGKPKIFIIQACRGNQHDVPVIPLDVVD
Target sequence (P55212 194-293 limits assumed): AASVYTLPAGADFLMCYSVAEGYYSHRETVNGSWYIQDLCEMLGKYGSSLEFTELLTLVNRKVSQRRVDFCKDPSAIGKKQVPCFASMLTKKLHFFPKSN
TDP2 inh: TDP2 (human) inhibition, absorbance primary screen. O95551. recombinant TDP2, T5PNP hydrolysis, p-nitrophenol absorbance 415 nm. inhibition, % at 12.8 µM. 370,000 compounds, 0.34% hits;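 active = inhibition above the mean of all tested compounds plus 3 SD, set per campaign, cut at about 25% in these data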;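 also: 0% = DMSO with enzyme and 100% = buffer with substrate but no TDP2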
Target sequence (O95551 whole entry, looked up): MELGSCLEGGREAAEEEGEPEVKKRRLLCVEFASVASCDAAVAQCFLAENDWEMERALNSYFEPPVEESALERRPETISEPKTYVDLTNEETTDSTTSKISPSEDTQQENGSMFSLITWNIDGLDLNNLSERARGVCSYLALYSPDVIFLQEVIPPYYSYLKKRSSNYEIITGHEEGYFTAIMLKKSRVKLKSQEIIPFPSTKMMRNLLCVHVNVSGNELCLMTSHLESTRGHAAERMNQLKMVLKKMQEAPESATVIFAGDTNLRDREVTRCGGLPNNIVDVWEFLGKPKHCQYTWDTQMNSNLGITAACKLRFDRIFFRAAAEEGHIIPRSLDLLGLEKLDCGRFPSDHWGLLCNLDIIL
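Material: recombinant human TDP2; quantity: TDP2 enzyme at 120 nM final; medium: Tris-HCl pH 7.5 with MgCl2; compound: single concentration, 12.8 µM nominal, with 1% DMSO; incubation: 2 h enzyme incubation at 37 °C; signal: epi absorbance; measure: percent inhibition; benchmarks: high control without enzyme, low control DMSO plus TDP2; repeats: singlicate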
AlphaScreen art: counter-screen for NSD2 inhibitors: AlphaScreen artifacts; shares compounds with NSD2 HMT inh; AC35, µM (series often up to 10 µM), without a hit: top-dose activity change, negative = signal loss; AID 1053174; AlphaScreen artifact counterscreen, preloaded methylated H4 peptide; 1,500 compounds, 9.4% hits; call rule not given here
Numbers without * were called inactive.

Results for CC(=O)c1ccc(N2CCN(C(=O)[C@H](C)NC(=O)c3ccccc3Cl)CC2)cc1 ?
LEDGF integ inh: 1.2; UHRF1 binding: 2.3; MBD2 DNA inh: -3.8; NSD2 HMT inh: 64.6*; Casp6 inh: -3.7; TDP2 inh: 13.5; AlphaScreen art: -1.8%

How did CCc1ccc(N2C(=O)C3C(C2=O)N2CCCN2C3c2ccccc2)cc1 (stereo not drawn) do in these assays?
LEDGF integ inh: -3.0; UHRF1 binding: 2.3; MBD2 DNA inh: 2.4; NSD2 HMT inh: 63.7*; Casp6 inh: 3.3; TDP2 inh: 5.3; AlphaScreen art: -0.2%

Results for O=C(C[C@H]1CC[C@@H]2[C@H](COC[C@@H](O)CN2Cc2cccc(-c3ccncc3)c2)O1)N1CCN(c2ccccc2)CC1 ?
Casp6 inh: -1.7

How did Cc1ccc(CNC(=O)OC2CC3CC2[C@H]2CCCCN2C3=O)cc1 (stereo partly drawn) do in these assays?
LEDGF integ inh: -2.2; UHRF1 binding: 3.9; MBD2 DNA inh: 1.1; Casp6 inh: -1.3; TDP2 inh: 8.0

Results for O=C(COc1ccccc1)N/N=C/c1sc(=O)n(Cc2cccc(C(=O)O)c2)c1Cl ?
LEDGF integ inh: 1.5; UHRF1 binding: 5.6; MBD2 DNA inh: -6.1; NSD2 HMT inh: 62.2*; Casp6 inh: 14.3; TDP2 inh: -1.7; AlphaScreen art: -2.9%

Results for COC1=C(c2ccccc2)C(=O)c2ccccc2C1=O ?
LEDGF integ inh: 7.6; UHRF1 binding: -5.4; MBD2 DNA inh: -16.8; NSD2 HMT inh: 80.7*; TDP2 inh: 7.1; AlphaScreen art: -1.2%

How did CNc1c(N)n(Cc2ccccc2)c(=O)[nH]c1=O do in these assays?
LEDGF integ inh: -2.1; UHRF1 binding: -3.9; MBD2 DNA inh: 1.6; NSD2 HMT inh: 64.0*; TDP2 inh: 3.9; AlphaScreen art: -6.6%

Results for CCC(=O)N(C)C[C@H]1Oc2cc(-c3ccc(C#N)cc3)ccc2S(=O)(=O)N([C@H](C)CO)C[C@H]1C ?
Casp6 inh: -1.1

What do the screens show for `COc1ccc(/C=C/C(=O)NCc2cccnc2)cc1`?
LEDGF integ inh: 3.4; UHRF1 binding: -4.0; MBD2 DNA inh: -3.8; NSD2 HMT inh: -2.0; Casp6 inh: 1.6; TDP2 inh: -19.4

Results for COc1ccc(S(=O)(=O)N(C)CC(=O)NCCN2CCOCC2)cc1Cl ?
LEDGF integ inh: 1.5; UHRF1 binding: -1.1; MBD2 DNA inh: 0.9; NSD2 HMT inh: 86.5*; Casp6 inh: 3.6; TDP2 inh: 8.2; AlphaScreen art: 0.3%

How did COCC(=O)N(C)C[C@H]1Oc2cc(-c3ccccc3F)ccc2S(=O)(=O)N([C@@H](C)CO)C[C@@H]1C do in these assays?
Casp6 inh: 0.6

What do the screens show for `CC(=O)N1CCN(Cc2nc3cc(NC(=O)Cn4nc(C)c5ccccc5c4=O)ccc3n2C)CC1`?
LEDGF integ inh: -1.1; UHRF1 binding: 0.7; MBD2 DNA inh: -2.8; NSD2 HMT inh: 59.9*; TDP2 inh: -3.7; AlphaScreen art: 2.8%

Results for Cc1ncc(CO)c2c1Oc1nc(-c3ccccc3)nc(SCC(=O)N3CCOCC3)c1C2 ?
LEDGF integ inh: 4.3; UHRF1 binding: 2.0; MBD2 DNA inh: 1.4; NSD2 HMT inh: 78.6*; Casp6 inh: 5.7; TDP2 inh: -4.7; AlphaScreen art: -10.2%

How did C[C@@H]1CCCCO[C@H](CN(C)S(=O)(=O)c2ccccc2)[C@@H](C)CN([C@@H](C)CO)C(=O)c2cc(NC(=O)c3ccccc3)ccc2O1 do in these assays?
Casp6 inh: 0.1

How did Cc1cccc(S(=O)(=O)N2C[C@@H](O)COC[C@@H]3O[C@@H](CC(=O)NCCCN4CCOCC4)CC[C@H]32)c1 do in these assays?
Casp6 inh: -2.7

Results for CC(=O)Nc1ccc(SCCC2CCCCN2C)cc1 (stereo not drawn) ?
LEDGF integ inh: -1.8; UHRF1 binding: 2.0; MBD2 DNA inh: 4.7; NSD2 HMT inh: 88.0*; Casp6 inh: -9.4; TDP2 inh: -9.5; AlphaScreen art: -6.0%

Results for O=C(CN1CCN(c2ccccc2F)CC1)c1ccc(O)c(O)c1 ?
LEDGF integ inh: 63.9*; UHRF1 binding: 5.7; MBD2 DNA inh: -3.9; NSD2 HMT inh: 94.8*; TDP2 inh: 12.3; AlphaScreen art: -18.9%

How did COc1ccccc1C(=O)NNC(=O)Cc1ccccc1 do in these assays?
LEDGF integ inh: -1.0; UHRF1 binding: 3.5; MBD2 DNA inh: -1.7; NSD2 HMT inh: 55.4*; Casp6 inh: -0.1; TDP2 inh: -21.8; AlphaScreen art: 2.3%

How did O=C(Nc1cccc(Cl)c1)N[C@H]1CC[C@H](CCNC(=O)C2CCCCC2)O[C@H]1CO do in these assays?
Casp6 inh: 1.7

How did CCC(=O)N(C)C[C@H]1Oc2ncc(C3=CCCC3)cc2C(=O)N([C@H](C)CO)C[C@@H]1C do in these assays?
Casp6 inh: 0.9

How did Cc1ccc(S(=O)(=O)N(C)C[C@H]2Oc3ccc(NS(=O)(=O)c4cccs4)cc3CC(=O)N([C@H](C)CO)C[C@@H]2C)cc1 do in these assays?
Casp6 inh: 1.8

How did COc1ccccc1OCC(=O)Nc1ccc(S(=O)(=O)N2CCCC2)cc1 do in these assays?
LEDGF integ inh: -2.2; UHRF1 binding: -2.1; MBD2 DNA inh: -4.9; NSD2 HMT inh: 69.5*; Casp6 inh: -0.1; TDP2 inh: 14.6; AlphaScreen art: -1.7%

How did O=C(c1cccnc1)N1CCCCN2[C@H](CO)[C@@H](c3ccc(C#Cc4ccccc4)cc3)[C@H]2C1 do in these assays?
Casp6 inh: -2.1

What do the screens show for `CO[C@@H]1CN(C)C(=O)c2cc(NC(=O)C3CC3)ccc2OC[C@H](C)N(Cc2cccnc2)C[C@H]1C`?
Casp6 inh: 0.8

How did CC(=O)c1cccc(NC(=O)c2csc(-n3nc(C)cc3C(F)(F)F)n2)c1 do in these assays?
LEDGF integ inh: 1.1; UHRF1 binding: -1.5; MBD2 DNA inh: -6.7; NSD2 HMT inh: 125.5*; TDP2 inh: -4.7; AlphaScreen art: 0.6%

How did Cc1nc(N)sc1-c1nnc(SCC(=O)Nc2ccccc2C(F)(F)F)n1C do in these assays?
LEDGF integ inh: 1.1; UHRF1 binding: 1.8; MBD2 DNA inh: 1.9; NSD2 HMT inh: 125.4*; TDP2 inh: 5.5; AlphaScreen art: 0.1%

What do the screens show for `COc1ccccc1OCC(=O)Nc1ccccc1C(=O)N1CCCC1`?
LEDGF integ inh: 4.2; UHRF1 binding: 0.0; MBD2 DNA inh: 2.5; NSD2 HMT inh: 80.0*; Casp6 inh: -0.5; TDP2 inh: -3.2; AlphaScreen art: -2.8%

How did COC(=O)c1sc(S(=O)(=O)Nc2ccc(C)c(C)c2)c(C(=O)OC)c1C do in these assays?
LEDGF integ inh: 2.8; UHRF1 binding: -4.7; MBD2 DNA inh: -4.6; NSD2 HMT inh: 50.2*; Casp6 inh: -0.6; TDP2 inh: -1.7; AlphaScreen art: 0.4%
